Measured values taken from ChEMBL document CHEMBL2146441, “2,6-Disubstituted imidazo[2,1-b][1,3,4]thiadiazoles: search for anticancer agents” (2012).

How the values were obtained:
Format in all cases: functional
OVCAR-4 = assay: Cytotoxicity against human OVCAR4 cells assessed as cell growth at 10^-5 M after 48 hrs by SRB assay; details: OVCAR-4, 48 h, read-out: Activity
MCF7 = assay: Cytotoxicity against human MCF7 cells assessed as cell growth at 10^-5 M after 48 hrs by SRB assay; details: MCF7, 48 h, read-out: Activity
OVCAR-5 [1] = assay: Growth inhibition of human OVCAR5 cells after 48 hrs by SRB assay; details: OVCAR-5, 48 h
Summary of the method: (§1)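 Adherent NCI-60 lines grown in RPMI 1640 with 5% FBS, seeded at 5000–40,000 cells/well, and preincubated 24 h at 37 °C, 5% CO2. Compound, stocked in DMSO, given either once at 10^-5 M or at five 10-fold dilutions for 48 h. Cells fixed with cold TCA (final 10%), stained with 0.4% SRB, and read at 515 nm. GI50 taken as 50% reduction in net protein increase versus time-zero and control plates.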

[2] = Growth inhibition of human MDA-MB-81 cells after 48 hrs by SRB assay
NCI-H460 = assay: Cytotoxicity against human NCI-H460 cells assessed as cell growth at 10^-7 M after 48 hrs by SRB assay; details: NCI-H460, 48 h, read-out: Activity
HCT-15 = assay: Cytotoxicity against human HCT15 cells assessed as cell growth at 10^-7 M after 48 hrs by SRB assay; details: HCT-15, 48 h, read-out: Activity
Summary of the method: (§2)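 NCI-60 five-dose screen. Cells were grown in RPMI 1640 with 5% FBS and seeded at 5000–40,000 cells/well according to doubling time. They were pre-incubated 24 h at 37 °C in 5% CO₂, and time-zero (Tz) plates were TCA-fixed at drug addition. Five 10-fold dilutions of DMSO stock were applied for 48 h. Read-out was SRB staining, 515 nm absorbance, with percent growth calculated versus Tz and untreated control.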

SF-295 = assay: Cytotoxicity against human SF295 cells assessed as cell growth at 10^-7 M after 48 hrs by SRB assay; details: SF-295, 48 h, read-out: Activity
Malme-3M = assay: Cytotoxicity against human MALME-3M cells assessed as cell growth at 10^-7 M after 48 hrs by SRB assay; details: read-out: Activity
EKVX = assay: Cytotoxicity against human EKVX cells assessed as cell growth at 10^-4 M after 48 hrs by SRB assay; details: read-out: Activity
Summary of the method: (§3)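 NCI-60 screen: lines kept in RPMI 1640 with 5% FBS, seeded at 5000–40,000 cells/well by doubling time, preincubated 24 h at 37 °C in 5% CO2. Time-zero plates TCA-fixed at drug addition. DMSO stocks diluted in medium, 48 h exposure. Fixation in cold TCA (final 10% adherent, 16% suspension), 0.4% SRB stain, solubilised in 10 mM Tris base, A515. Percent growth computed against control and time-zero.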

OVCAR-5 [3] = assay: Cytotoxicity against human OVCAR5 cells assessed as cell growth at 10^-7 M after 48 hrs by SRB assay; details: OVCAR-5, 48 h, read-out: Activity
[4] = Cytotoxicity against human NCI-ADR-RES cells assessed as cell growth at 10^-7 M after 48 hrs by SRB assay; details: read-out: Activity
A498 = assay: Cytotoxicity against human A498 cells assessed as cell growth at 10^-7 M after 48 hrs by SRB assay; details: A498, 48 h, read-out: Activity; summary of the method: as §3
CAKI-1 = assay: Cytotoxicity against human Caki1 cells assessed as cell growth at 10^-7 M after 48 hrs by SRB assay; details: CAKI-1, 48 h, read-out: Activity; summary of the method: as §3
UO-31 [5] = assay: Cytotoxicity against human UO31 cells assessed as cell growth at 10^-7 M after 48 hrs by SRB assay; details: UO-31, 48 h, read-out: Activity
MDA-MB-231 = assay: Cytotoxicity against human MDA-MB-231 cells assessed as cell growth at 10^-7 M after 48 hrs by SRB assay; details: MDA-MB-231, 48 h, read-out: Activity
CCRF-CEM = assay: Cytotoxicity against human CCRF-CEM cells assessed as cell growth at 10^-8 M after 48 hrs by SRB assay; details: read-out: Activity; summary of the method: as §3
HL-60 = assay: Cytotoxicity against human HL60 cells assessed as cell growth at 10^-8 M after 48 hrs by SRB assay; details: HL-60, 48 h, read-out: Activity; summary of the method: as §2
[6] = Cytotoxicity against human […] cells assessed as cell growth at 10^-8 M after 48 hrs by SRB assay; details: 48 h, read-out: Activity
IGROV-1 = assay: Cytotoxicity against human IGROV1 cells assessed as cell growth at 10^-8 M after 48 hrs by SRB assay; details: IGROV-1, 48 h, read-out: Activity
UO-31 [7] = assay: Cytotoxicity against human UO31 cells assessed as cell growth at 10^-8 M after 48 hrs by SRB assay; details: UO-31, 48 h, read-out: Activity
[8] = Cytotoxicity against human Hs 578T cells assessed as cell growth at 10^-8 M after 48 hrs by SRB assay; details: read-out: Activity; summary of the method: as §2
HCT-116 = assay: Cytotoxicity against human HCT116 cells assessed as cell growth at 10^-6 M after 48 hrs by SRB assay; details: HCT-116, 48 h, read-out: Activity; summary of the method: as §2
SW-620 = assay: Cytotoxicity against human SW620 cells assessed as cell growth at 10^-6 M after 48 hrs by SRB assay; details: SW-620, 48 h, read-out: Activity
SNB-19 = assay: Cytotoxicity against human SNB19 cells assessed as cell growth at 10^-6 M after 48 hrs by SRB assay; details: SNB-19, 48 h, read-out: Activity
OVCAR-3 = assay: Cytotoxicity against human OVCAR3 cells assessed as cell growth at 10^-6 M after 48 hrs by SRB assay; details: OVCAR-3, 48 h, read-out: Activity
RXF 393 = assay: Cytotoxicity against human RXF393 cells assessed as cell growth at 10^-6 M after 48 hrs by SRB assay; details: RXF 393, 48 h, read-out: Activity
[9] = Growth inhibition of human […] cells after 48 hrs by SRB assay
Summary of the method: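 Leukemia suspension lines grown in RPMI 1640 with 5% FBS, seeded at 5000–40,000 cells/well, and preincubated 24 h at 37 °C, 5% CO2. Compound, stocked in DMSO, given either once at 10^-5 M or at five 10-fold dilutions for 48 h. Settled cells fixed with 80% TCA (final 16%), stained with SRB, and read at 515 nm. GI50 calculated against time-zero and control growth.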

NCI-H522 = assay: Growth inhibition of human NCI-H522 cells after 48 hrs by SRB assay; details: NCI-H522, 48 h; for CC50: read-out: LC50 (the source's name); summary of the method: as §1
KM12 = assay: Growth inhibition of human KM12 cells after 48 hrs by SRB assay; details: KM12, 48 h; summary of the method: as §1

Row | SMILES | growth at 10 µM (OVCAR-4) | growth at 10 µM (MCF7) | GI50 (OVCAR-5 [1]) | LC50 (OVCAR-5 [1]) | TGI (OVCAR-5 [1]) | GI50 [2] | growth at 0.1 µM (NCI-H460) | growth at 0.1 µM (HCT-15) | growth at 0.1 µM (SF-295) | growth at 0.1 µM (Malme-3M) | growth at 100 µM (EKVX) | growth at 0.1 µM (OVCAR-5 [3]) | growth at 0.1 µM [4] | growth at 0.1 µM (A498) | growth at 0.1 µM (CAKI-1) | growth at 0.1 µM (UO-31 [5]) | growth at 0.1 µM (MDA-MB-231) | growth at 0.01 µM (CCRF-CEM) | growth at 0.01 µM (HL-60) | growth at 0.01 µM [6] | further results
1 | COc1ccc(-c2nn3cc(-c4cccc(N)c4)nc3s2)cc1 | 7% | 21% | 8.54 µM | > 100 µM | 47.1 µM | 1.58 µM | 92% | 106% | 87% | 97% | -18% | 103% | 96% | 79% | 76% | 81% | 81% | 96% | 103% | 96% | growth at 0.01 µM (IGROV-1): 102%; growth at 0.01 µM (UO-31 [7]): 86%; growth at 0.01 µM [8]: 90%; growth at 1 µM (HCT-116): 90%; growth at 1 µM (SW-620): 86%; growth at 1 µM (SNB-19): 81%; growth at 1 µM (OVCAR-3): 86%; growth at 1 µM (RXF 393): 63%; GI50 [9]: 1.28 µM; LC50 [9]: > 100 µM; TGI [9]: 26.7 µM; GI50 (NCI-H522): 1.63 µM; TGI (NCI-H522): 14 µM; CC50 (NCI-H522): 51.1 µM; Concentration killing 50% of cells (LC50) (KM12): > 100 µM; GI50 (KM12): 5.34 µM; TGI (KM12): 27.5 µM
2 | COc1ccc(-c2nn3cc(-c4ccc(O)cc4O)nc3s2)cc1 | -60% | 3% | 3.43 µM | > 100 µM | > 100 µM | 1.37 µM | 101% | 92% | 90% | 90% | -9% | 90% | 99% | 70% | 90% | 83% | 99% | 98% | 96% | 100% | growth at 0.01 µM (IGROV-1): 96%; growth at 0.01 µM (UO-31 [7]): 84%; growth at 0.01 µM [8]: 95%; growth at 1 µM (HCT-116): 86%; growth at 1 µM (SW-620): 86%; growth at 1 µM (SNB-19): 85%; growth at 1 µM (OVCAR-3): 89%; growth at 1 µM (RXF 393): 55%; GI50 [9]: 2.08 µM; LC50 [9]: > 100 µM; TGI [9]: > 100 µM; GI50 (NCI-H522): 1.88 µM; TGI (NCI-H522): 11.2 µM; CC50 (NCI-H522): > 100 µM; Concentration killing 50% of cells (LC50) (KM12): > 100 µM; GI50 (KM12): 3.61 µM; TGI (KM12): > 100 µM
